Reference: ChEMBL document CHEMBL1134663, “Investigation of 5-nitrofuran derivatives: synthesis, antibacterial activity, and quantitative structure-activity relationships” (J Med Chem, 2001)

Legend:
Caulobacter vibrioides = test: Compound was tested against gram-negative Caulobacter crescentus, strain NA 1000 bacteria; format: functional, organism-based; conditions: read-out: Log 1/IC50 (converted)
In short: (§1)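 Sequential broth macrodilution. S. aureus was grown in TSB at 37 °C and C. crescentus in PYE (peptone, yeast extract, 0.8 mM MgSO4, 0.5 mM CaCl2) at 30 °C. Inoculum was an 8 h exponential culture diluted to about 2 × 10^5 bacteria/mL and added 1:1 to 2-fold serial dilutions. Incubation was 12 h (S. aureus) or 20 h (C. crescentus). Growth was read at A600, and the 50% growth inhibition concentration is reported as log(1/IC50), µmol/mL.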

Staphylococcus aureus = test: Activity against gram-positive Staphylococcus aureus strain ATCC 25923 bacteria; format: functional, organism-based; conditions: read-out: Log 1/IC50 (converted); in short: as §1

| Structure (SMILES) | IC50 (Caulobacter vibrioides) | IC50 (Staphylococcus aureus) |
| --- | --- | --- |
| O=C1/C(=C/c2ccc([N+](=O)[O-])o2)Oc2ccc(Cl)cc21 | 5.25 mM | 0.575 mM |
| O=C(/C=C/c1ccc([N+](=O)[O-])o1)c1cc([N+](=O)[O-])ccc1O | 14.8 mM | 17 mM |
| CCc1ccc2c(c1)C(=O)/C(=C/c1ccc([N+](=O)[O-])o1)O2 | 2.75 mM | 0.447 mM |
| COc1ccc2c(c1)C(=O)/C(=C/c1ccc([N+](=O)[O-])o1)O2 | 1.05 mM | 0.151 mM |
| CCc1ccc(OC(C)=O)c(C(=O)/C=C/c2ccc([N+](=O)[O-])o2)c1 |  | 3.98 mM |
| O=C(/C=C/c1ccc([N+](=O)[O-])o1)c1ccccc1O | 64.6 mM | 7.24 mM |
| CC(=O)Oc1ccccc1C(=O)/C=C/c1ccc([N+](=O)[O-])o1 | 42.7 mM | 6.92 mM |
| CCCc1ccc2c(c1)C(=O)/C(=C/c1ccc([N+](=O)[O-])o1)O2 | 3.09 mM | 0.447 mM |
| O=C1/C(=C/c2ccc([N+](=O)[O-])o2)Oc2ccc([N+](=O)[O-])cc21 | 11.7 mM | 3.98 mM |
| O=C1/C(=C/c2ccc([N+](=O)[O-])o2)Oc2ccccc21 | 1.29 mM | 0.302 mM |
| N#Cc1ccc2c(c1)C(=O)/C(=C/c1ccc([N+](=O)[O-])o1)O2 | 4.57 mM | 3.16 mM |
| O=C(/C=C/c1ccc([N+](=O)[O-])o1)c1cc(Cl)ccc1O |  | 11.7 mM |
| CC(=O)Oc1ccc(C)cc1C(=O)/C=C/c1ccc([N+](=O)[O-])o1 |  | 4.79 mM |
| CC(=O)Oc1ccc(Cl)cc1C(=O)/C=C/c1ccc([N+](=O)[O-])o1 | 50.1 mM | 10 mM |
| CC(=O)Oc1ccc([N+](=O)[O-])cc1C(=O)/C=C/c1ccc([N+](=O)[O-])o1 | 14.8 mM | 16.2 mM |
| Cc1ccc(O)c(C(=O)/C=C/c2ccc([N+](=O)[O-])o2)c1 |  | 6.61 mM |
| Cc1ccc2c(c1)C(=O)/C(=C/c1ccc([N+](=O)[O-])o1)O2 | 1.26 mM | 0.115 mM |
| CCc1ccc(O)c(C(=O)/C=C/c2ccc([N+](=O)[O-])o2)c1 |  | 15.8 mM |
| O=C1/C(=C/c2ccc([N+](=O)[O-])o2)Oc2ccc(Br)cc21 | 3.16 mM | 0.661 mM |
